# Test results reported in paper PMC9275543 (Chromatographia, 2022).
# Read-outs that look alike come from different tables or passages of the source.
# Tests used:
# [1] = biological target: angiotensin-converting enzyme 2 (ACE2) (Homo sapiens, UniProt Q9BYF1); test: Frontal analysis on the ACE2 affinity capillary column; format: binding; conditions: 5 μM; 25 μm i.d., 40 mm; 30 nL/min; 25 °C
# [2] = biological target: SARS-CoV-2-Main protease (Main pro) (Severe acute respiratory syndrome coronavirus 2, UniProt P0DTD1); test: Normalized breakthrough curves on the Main pro affinity capillary column; format: binding
# Method in brief: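 Recombinant biotinylated Main pro was loaded at 10 μM and 30 nL/min onto a neutravidin poly(GMA-co-EDMA) monolith capillary, immobilising about 1.60 pmol (n = 6). Free test compound and its PEG-dispersed oxidised MWCNT nanovector (5 μM) were flushed in 50 mM PBS pH 7.4. Reference columns were neutravidin-only and ACE2. UV was read at 238 nm. Breakthrough was normalised as outlet/inlet absorbance versus tp/t0, with t0 from DMSO.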
# ACE2 [3] = biological target: T1, ACE2 (Homo sapiens, UniProt Q9BYF1); test: Competition experiment with SARS-CoV-2 RBD on the ACE2 affinity column; format: binding; conditions: from competition with SARS-CoV-2 RBD
# [4] = Breakthrough on neutravidin control column; format: binding; conditions: 5 μM; 25 μm i.d.; 30 nL/min; 25 °C; no ACE2 or Main pro
# Method in brief: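 Frontal analysis: free test compound or its PEG-dispersed oxidized multiwall carbon nanotube nanovector, each at 5 μM in 50 mM PBS pH 7.4, flushed successively through a neutravidin poly(GMA-co-EDMA) monolith capillary (40 mm, 25 μm i.d.) with no grafted receptor. Run at 30 nL min−1 and 25 °C with UV detection at 238 nm. Saturation plateau time tp is normalized to DMSO-derived dead time t0.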
# ACE2 [5] = biological target: T1, ACE2; conditions: surface plasmon resonance; cited from earlier work
# ACE2 [6] = biological target: T1, ACE2; conditions: cell chromatography; cited from earlier work
# T1 sequence (Q9BYF1 18-805): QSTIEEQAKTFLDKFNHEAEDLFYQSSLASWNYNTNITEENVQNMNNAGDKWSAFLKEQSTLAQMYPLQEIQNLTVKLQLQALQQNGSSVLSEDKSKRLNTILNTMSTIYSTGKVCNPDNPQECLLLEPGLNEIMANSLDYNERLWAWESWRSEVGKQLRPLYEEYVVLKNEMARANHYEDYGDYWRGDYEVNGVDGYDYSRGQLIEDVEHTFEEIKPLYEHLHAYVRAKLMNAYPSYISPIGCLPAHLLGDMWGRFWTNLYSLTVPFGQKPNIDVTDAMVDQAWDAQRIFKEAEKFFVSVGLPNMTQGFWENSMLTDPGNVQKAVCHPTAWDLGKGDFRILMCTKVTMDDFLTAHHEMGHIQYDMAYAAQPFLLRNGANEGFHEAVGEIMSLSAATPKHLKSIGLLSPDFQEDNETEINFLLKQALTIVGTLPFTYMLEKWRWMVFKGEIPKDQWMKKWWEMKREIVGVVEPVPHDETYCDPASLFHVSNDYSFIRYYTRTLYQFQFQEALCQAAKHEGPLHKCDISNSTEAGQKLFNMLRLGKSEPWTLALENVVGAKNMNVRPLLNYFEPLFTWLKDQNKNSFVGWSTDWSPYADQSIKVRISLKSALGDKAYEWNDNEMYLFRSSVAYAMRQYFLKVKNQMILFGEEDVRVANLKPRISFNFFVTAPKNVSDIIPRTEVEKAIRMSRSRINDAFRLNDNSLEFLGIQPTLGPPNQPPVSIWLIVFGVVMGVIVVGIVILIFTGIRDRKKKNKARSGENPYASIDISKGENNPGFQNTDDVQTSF
# angiotensin-converting enzyme 2 (ACE2), sequence (Q9BYF1 18-805): as above
Structure (SMILES),normalized breakthrough time on the ACE2 column [1],Kd [2] [µM],"normalized breakthrough time on the Main pro column ([2]; 5 μM, 25 μm i.d., 40 mm, 30 nL/min, 25 °C)",binding site on ACE2 (ACE2 [3]),normalized breakthrough time t/t0 on neutravidin control column [4],Kd (ACE2 [5]) [µM],Kd (ACE2 [6]) [µM]
C[C@@H]1C[C@H]2[C@@H]3CCC4=CC(=O)C=C[C@]4(C)[C@@]3(F)[C@@H](O)C[C@]2(C)[C@@]1(O)C(=O)CO [Dexamethasone],above 1,> 5,above 1,bound on the orthosteric site of ACE2 with specific interaction,~1,9,
"CCN(CC)CCCC(C)Nc1ccnc2cc(Cl)ccc12 (stereo not shown) [Chloroquine, chloroquine]",,,,,,,1.3
